Results: ChEMBL document CHEMBL1152472, “AdeIJK, a resistance-nodulation-cell division pump effluxing multiple antibiotics in Acinetobacter baumannii” (2008)
Values after ≈ are worked out from the molar mass of the structure shown.

How the values were obtained:
[1] = tested on: Acinetobacter baumannii; experiment: Antimicrobial activity against Acinetobacter baumannii BM4652 expressing adeIJK genes with pAT807 isolated from patient with urinary tract infection by E test; assay type: functional; conditions: BM4652, Urine
How it was run: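 E-test MIC on solid medium, with 0.005 mM IPTG added to induce adeIJK carried on plasmid pAT807 in the ΔadeIJK host. Growth was at 37°C.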

[2] = tested on: Acinetobacter baumannii; experiment: Antimicrobial activity against Acinetobacter baumannii BM4652 expressing adeABC adeIJK double mutant isolated from patient with urinary tract infection by E test; assay type: functional; conditions: BM4652, Urine
How it was run: (§1)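 MICs determined on solid medium (Mueller-Hinton agar) by E-test. The strains are deletion-insertion derivatives of multiresistant urinary isolate BM4454 that lack adeIJK, adeABC or both. Strains were grown at 37°C in brain heart infusion broth or agar or in LB.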

[3] = tested on: Acinetobacter baumannii; experiment: Antimicrobial activity against Acinetobacter baumannii BM4579 expressing adeIJK genes with pAT807 isolated from patient with urinary tract infection by E test; conditions: BM4579, Urine
[4] = tested on: Acinetobacter baumannii; experiment: Antimicrobial activity against Acinetobacter baumannii BM4579 expressing deltaadeIJK genes isolated from patient with urinary tract infection by E test; assay type: functional; conditions: BM4579, Urine; how it was run: as §1
[5] = tested on: Acinetobacter baumannii; experiment: Antimicrobial activity against Acinetobacter baumannii BM4454 isolated from patient with urinary tract infection by E test; assay type: functional; conditions: BM4454, Urine
How it was run: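 MIC read by E-test strip on solid medium against the multiresistant AdeABC-overexpressing urinary isolate. Strains were grown at 37°C in brain heart infusion or LB.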

[6] = tested on: Acinetobacter baumannii; experiment: Antimicrobial activity against Acinetobacter baumannii BM4651 expressing deltaadeABC genes isolated from patient with urinary tract infection by E test; conditions: BM4651, Urine
[7] = tested on: Acinetobacter baumannii; experiment: Antimicrobial activity against Acinetobacter baumannii BM4454 isolated from patient with urinary tract infection by agar dilution method; assay type: functional; conditions: BM4454, Urine
How it was run: (§2)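 MIC by agar dilution, the method used for ticarcillin and SDS. Strains were grown at 37°C in brain heart infusion or LB.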

[8] = tested on: Acinetobacter baumannii; experiment: Antimicrobial activity against Acinetobacter baumannii BM4651 expressing deltaadeIJK genes isolated from patient with urinary tract infection by agar dilution method; assay type: functional; conditions: BM4651, Urine, in the assay text read “deltaadeABC” for “deltaadeIJK”; how it was run: as §2
[9] = tested on: Acinetobacter baumannii; experiment: Antimicrobial activity against Acinetobacter baumannii BM4579 expressing adeIJK genes with pAT807 isolated from patient with urinary tract infection by E test; assay type: functional; conditions: BM4579, Urine, in the assay text read “agar dilution method” for “E test”
[10] = tested on: Acinetobacter baumannii; experiment: Antimicrobial activity against Acinetobacter baumannii BM4579 expressing deltaadeIJK genes isolated from patient with urinary tract infection by agar dilution method; assay type: functional; conditions: BM4579, Urine
How it was run: (§3)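 MICs determined by agar dilution on Mueller-Hinton agar with 10^4 CFU/spot; this method was used for ticarcillin and SDS. The strains are ΔadeIJK or ΔadeABC ΔadeIJK deletion-insertion derivatives of urinary isolate BM4454, grown at 37°C in brain heart infusion or LB medium.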

[11] = tested on: Acinetobacter baumannii; experiment: Antimicrobial activity against Acinetobacter baumannii BM4652 expressing adeIJK genes with pAT807 isolated from patient with urinary tract infection by agar dilution method; assay type: functional; conditions: BM4652, Urine
How it was run: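 Agar-dilution MIC (ticarcillin, SDS), with 0.005 mM IPTG added to induce plasmid pAT807-borne adeIJK in the ΔadeIJK background. Growth was at 37°C.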

[12] = tested on: Acinetobacter baumannii; experiment: Antimicrobial activity against Acinetobacter baumannii BM4652 expressing adeABC adeIJK double mutant isolated from patient with urinary tract infection by agar dilution method; assay type: functional; conditions: BM4652, Urine; how it was run: as §3

| SMILES | MIC [1] [µg/mL] | MIC [2] [µg/mL] | MIC [3] [µg/mL] | MIC [4] [µg/mL] | MIC [5] [µg/mL] | MIC [6] [µg/mL] | MIC [7] [µg/mL] | MIC [8] [µg/mL] | MIC [9] [µg/mL] | MIC [10] [µg/mL] | MIC [11] [µg/mL] | MIC [12] [µg/mL] |
| --- | --- | --- | --- | --- | --- | --- | --- | --- | --- | --- | --- | --- |
| CN(C)c1ccc(O)c2c1C[C@H]1C[C@H]3[C@H](N(C)C)C(O)=C(C(N)=O)C(=O)[C@@]3(O)C(O)=C1C2=O [MINOCYCLINE] | 0.75 (≈ 1.64 µM) | 0.064 (≈ 0.14 µM) | 1 (≈ 2.19 µM) | 0.25 (≈ 0.546 µM) | 1.5 (≈ 3.28 µM) | 0.5 (≈ 1.09 µM) | – | – | – | – | – | – |
| CCn1cc(C(=O)O)c(=O)c2cc(F)c(N3CCN(C)CC3)cc21 [PEFLOXACIN] | 12 (≈ 36 µM) | 4 (≈ 12 µM) | 48 (≈ 144 µM) | 24 (≈ 72 µM) | 48 (≈ 144 µM) | 24 (≈ 72 µM) | – | – | – | – | – | – |
| CN(C)[C@@H]1C(O)=C(C(N)=O)C(=O)[C@@]2(O)C(O)=C3C(=O)c4c(O)cccc4[C@@](C)(O)[C@H]3C[C@@H]12 [TETRACYCLINE] | 0.75 (≈ 1.69 µM) | 0.5 (≈ 1.13 µM) | 6 (≈ 13.5 µM) | 4 (≈ 9 µM) | 48 (≈ 108 µM) | 8 (≈ 18 µM) | – | – | – | – | – | – |
| COc1c(N2C[C@@H]3CCCN[C@@H]3C2)c(F)cc2c(=O)c(C(=O)O)cn(C3CC3)c12 [MOXIFLOXACIN] | – | 0.5 (≈ 1.25 µM) | 16 (≈ 39.9 µM) | 12 (≈ 29.9 µM) | 12 (≈ 29.9 µM) | 3 (≈ 7.47 µM) | – | – | – | – | – | – |
| CN(C)c1cc(NC(=O)CNC(C)(C)C)c(O)c2c1C[C@H]1C[C@H]3[C@H](N(C)C)C(O)=C(C(N)=O)C(=O)[C@@]3(O)C(O)=C1C2=O [TIGECYCLINE] | 3 (≈ 5.12 µM) | 0.047 (≈ 0.0803 µM) | 2 (≈ 3.41 µM) | 1.5 (≈ 2.56 µM) | 4 (≈ 6.83 µM) | 0.5 (≈ 0.854 µM) | – | – | – | – | – | – |
| CO/N=C(\C(=O)N[C@@H]1C(=O)N2C(C(=O)O)=C(COC(C)=O)CS[C@H]12)c1csc(N)n1 [CEFOTAXIME] | 0.25 (≈ 0.549 µM) | 1.5 (≈ 3.29 µM) | 3 (≈ 6.59 µM) | 1.5 (≈ 3.29 µM) | 8 (≈ 17.6 µM) | 8 (≈ 17.6 µM) | – | – | – | – | – | – |
| CC1(C)S[C@@H]2[C@H](NC(=O)[C@H](C(=O)O)c3ccsc3)C(=O)N2[C@H]1C(=O)O [TICARCILLIN] | – | – | – | – | – | – | 8 (≈ 20.8 µM) | 8 (≈ 20.8 µM) | > 256 | 1 (≈ 2.6 µM) | > 256 | 1 (≈ 2.6 µM) |
| CC[C@H]1OC(=O)[C@H](C)[C@@H](O[C@H]2C[C@@](C)(OC)[C@@H](O)[C@H](C)O2)[C@H](C)[C@@H](O[C@@H]2O[C@H](C)C[C@H](N(C)C)[C@H]2O)[C@](C)(O)C[C@@H](C)CN(C)[C@H](C)[C@@H](O)[C@]1(C)O [AZITHROMYCIN] | 24 (≈ 32 µM) | 1.5 (≈ 2 µM) | 96 (≈ 128 µM) | 96 (≈ 128 µM) | 96 (≈ 128 µM) | 1.5 (≈ 2 µM) | – | – | – | – | – | – |
| C[C@@H](O)[C@H]1C(=O)N2C(C(=O)O)=C(SCCNC=N)C[C@H]12 [IMIPENEM ANHYDROUS] | 96 (≈ 321 µM) | 0.25 (≈ 0.835 µM) | 0.25 (≈ 0.835 µM) | 0.25 (≈ 0.835 µM) | 0.5 (≈ 1.67 µM) | 0.5 (≈ 1.67 µM) | – | – | – | – | – | – |
| CCC[C@@H]1C[C@@H](C(=O)N[C@@H]([C@H]2O[C@H](SC)[C@H](O)[C@@H](O)[C@H]2O)[C@H](C)Cl)N(C)C1 [CLINDAMYCIN] | 2 (≈ 4.71 µM) | 2 (≈ 4.71 µM) | 48 (≈ 113 µM) | 48 (≈ 113 µM) | > 256 | > 256 | – | – | – | – | – | – |
| C[C@H]1COc2c(N3CCN(C)CC3)c(F)cc3c(=O)c(C(=O)O)cn1c23.C[C@H]1COc2c(N3CCN(C)CC3)c(F)cc3c(=O)c(C(=O)O)cn1c23.O [LEVOFLOXACIN] | 2 | 0.38 | – | 6 | 12 | 3 | – | – | – | – | – | – |
| CC[C@H]1OC(=O)[C@H](C)[C@@H](O[C@H]2C[C@@](C)(OC)[C@@H](O)[C@H](C)O2)[C@H](C)[C@@H](O[C@@H]2O[C@H](C)C[C@H](N(C)C)[C@H]2O)[C@](C)(O)C[C@@H](C)C(=O)[C@H](C)[C@@H](O)[C@]1(C)O [ERYTHROMYCIN] | 3 (≈ 4.09 µM) | 1.5 (≈ 2.04 µM) | 12 (≈ 16.4 µM) | 8 (≈ 10.9 µM) | 12 (≈ 16.4 µM) | 4 (≈ 5.45 µM) | – | – | – | – | – | – |
| O=C(N[C@H](CO)[C@H](O)c1ccc([N+](=O)[O-])cc1)C(Cl)Cl [CHLORAMPHENICOL] | 6 (≈ 18.6 µM) | 16 (≈ 49.5 µM) | 96 (≈ 297 µM) | 64 (≈ 198 µM) | 256 (≈ 792 µM) | 128 (≈ 396 µM) | – | – | – | – | – | – |
| CO[C@H]1/C=C/O[C@@]2(C)Oc3c(C)c(O)c4c(O)c(c(/C=N/N5CCN(C)CC5)c(O)c4c3C2=O)NC(=O)/C(C)=C\C=C\[C@H](C)[C@H](O)[C@@H](C)[C@@H](O)[C@@H](C)[C@H](OC(C)=O)[C@@H]1C [RIFAMPIN] | 1.5 (≈ 1.82 µM) | 2 (≈ 2.43 µM) | 2 (≈ 2.43 µM) | 2 (≈ 2.43 µM) | 4 (≈ 4.86 µM) | 4 (≈ 4.86 µM) | – | – | – | – | – | – |
